Bioassay records: PubChem, several laboratories
Rin1 Abl inh: inhibitors of Rin1-Abl protein binding, primary screen, biochemical, TR-FRET. Tyrosine-protein kinase ABL1 (Homo sapiens) + Ras and Rab interactor 1 (Homo sapiens), …. inhibition, % at 7.35 µM. 360,000 compounds, 0.4% hits. AID 588664, 2011; in the data active = inhibition above about 5%, passing the limit was not always enough
GRK2 inh: compounds blocking aptamer binding on GRK2 – biochemical, human GRK2, bead flow cytometry, HTS, primary screen. inhibition of aptamer binding, % at 10 µM. FAM-aptamer displacement from GRK2. Beta-adrenergic receptor kinase 1 (Homo sapiens), P25098. AID 488847, 2010. 330,000 compounds, 0.59% hits;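 active = inhibition of aptamer binding above 40%, roughly 3 SD of noise, on plates passing a quality check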;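 note: median bead fluorescence of bound FAM aptamer so fluorescent compounds give negative values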
SR-BI DiI inh: inhibitors of SR-BI mediated HDL lipid uptake, primary screen, ldlA[mSR-BI] cells, fluorescence, single point. Scavenger receptor class B member 1 (Mus musculus), Q61009. ldlA[mSR-BI] CHO cells, DiI-HDL uptake fluorescence, 3 h. inhibition, % at 12.5 µM. 320,000 compounds, 0.96% hits;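 active = mean replicate inhibition of at least 70% and a set share of replicates each scoring 70 or more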;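 note: 0% = median of neutral control wells and 100% = median of positive control wells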
SR-BI uptake up: activators of SR-BI mediated DiI-HDL uptake, primary screen, ldlA[mSR-BI] CHO cells, DiI fluorescence. 3 h; 100 = double the neutral-control signal. activation, % at 12.5 µM. 320,000 compounds, 0.096% hits. AID 504775, 2011;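 active = mean replicate activation of at least 60% and every replicate at or above 60%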;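 note: 0% = median plate neutral-control signal and 100% = twice that signal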
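Material – SR-BI-overexpressing, LDLR-lacking CHO cells · Medium – BSA-supplemented, HEPES-buffered Ham's F12, pH 7.4 · Doses – single concentration · Times – compound with DiI-HDL co-incubation, 3 h at 37 °C · Measured by – bottom-read fluorescence, 550/595 nm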
Active calls of the source: *; · = no result shown. Compounds with a hit are over-represented: about 1.9% of the library has one in this group of screens.

SMILES | Rin1 Abl inh | GRK2 inh | SR-BI DiI inh | SR-BI uptake up
N#Cc1c(N2CCN(c3ccc([N+](=O)[O-])cc3)CC2)[n+](=O)c2ccc(Cl)cc2n1[O-] | -3.0 | · | 11.2 | -11.2
Cc1cc(-c2ccccc2)nc(N/N=C/c2ccc(O)cc2)n1 | -0.2 | · | 78.7* | -78.7
COc1cc(C(=O)N2CCN(CC(O)COc3ccccc3)CC2)cc(OC)c1OC (centres undefined) | -0.7 | 0.0 | 6.6 | -6.6
COC(=O)c1cn(C(=O)/C=C/c2ccc(OC)c(OC)c2)c2ccccc12 | -4.5 | 0.0 | 92.6* | -92.6
CN1OC[C@@H]2CN(S(=O)(=O)c3cccc4ccccc34)[C@H](c3ccc(-c4cccnc4)cc3)C[C@@H]21 | -3.5 | · | · | ·
CC1=C(C(=O)N(C(C)C)C(C)C)CC(CC(=O)NCCCCc2ccccc2)C(=O)N1Cc1ccc(C(C)(C)C)cc1 (centres undefined) | 3.7 | · | · | ·
COc1cc(/C=C/C(=O)N2CCN(CC(O)COc3ccccc3)CC2)cc(OC)c1OC (centres undefined) | -1.4 | 0.0 | 79.2* | -79.2
CN(c1ccccc1)S(=O)(=O)c1cccc(NC(=O)C2CCCO2)c1 (centres undefined) | 2.4 | 1.0 | 9.1 | -9.1
O=C(O)C1Nc2c(Cl)cc(Cl)cc2C2C=CCC12 (centres undefined) | 1.2 | 72.0* | -3.6 | 3.6
CCN(Cc1ccccc1)S(=O)(=O)c1ccc2c(c1)NC(=O)CS2 | 0.1 | 0.0 | 3.9 | -3.9
S=C(NCCc1ccccc1)Nc1ccc(N2CCCCC2)cc1 | -0.5 | 3.0 | -8.2 | 8.2
COc1cc(NC(=O)[C@@H]2CCCN(S(=O)(=O)c3cccc4cccnc34)C2)cc(OC)c1OC | 3.0 | 1.0 | 21.1 | -21.1
Cc1ccc(S(=O)(=O)n2ccc3c(OCCOCCNCc4ccc(F)cc4)cccc32)cc1 | 1.5 | 0.0 | -8.7 | 8.7
O=C(CSc1ccc(Cl)cc1)c1ccco1 | 1.4 | 58.0* | -2.4 | 2.4
Cn1cc(C(=O)c2ccc(Cl)cc2Cl)cc1C(=O)N/N=C(\N)COc1ccc(Cl)cc1Cl | -3.0 | 0.0 | 83.5* | -83.5
CSc1cccc(NC(=O)/C=C/c2cccc(Cl)c2)c1 | -1.8 | 0.0 | 74.7* | -74.7
Oc1ccc(/C=N/Nc2nc(-c3ccc(Cl)cc3)cc(C(F)(F)F)n2)cc1 | -8.0 | 0.0 | 80.4* | -80.4
CC(C)CC(=NNC(=O)c1ccncc1)c1cc(Cl)ccc1O | 2.1 | · | 126.9* | -126.9
C=C(C)C(=O)Nc1cccc(C2=NOC3(C2)C[C@@H](C(N)=O)N(C(=O)[C@H]2CCC(=O)N2)C3)c1 (some centres undefined) | 1.0 | 1.0 | -4.1 | 4.1
CC1(C)Oc2ccc3ccc(=O)oc3c2[C@@H](O)[C@H]1O | -0.6 | 2.0 | -16.0 | 16.0
COc1cccc(/C=N/NC(=O)c2ccc(=O)n(C)c2)c1O | -3.0 | 0.0 | 25.2 | -25.2
Cc1cc(C)nc(N/N=C/C2=C(N3CCOCC3)C(=C/c3ccccc3)/CC2)n1 | 0.7 | 0.0 | 90.4* | -90.4
O=C(C1COc2ccccc2O1)N1CCN(c2ccc(F)cc2)CC1 (centres undefined) | 3.6 | 0.0 | 8.3 | -8.3
COc1ccc(C)cc1NC(=O)CCCNC(=O)Cn1cnc2sc(C)c(C)c2c1=O | 2.0 | 0.0 | 78.4* | -78.4
COc1ccc(-c2c(O)c(C#N)c(-c3ccccc3)n(-c3ccc(OC)cc3)c2=O)cc1 | 2.0 | 97.0* | -21.9 | 21.9
SMILES | Rin1 Abl inh | GRK2 inh | SR-BI DiI inh | SR-BI uptake up
CCCC(C)NC(=O)c1c2c(nc3ccccc13)CCC2 (centres undefined) | 4.0 | 6.0 | 2.5 | -2.5
COc1ccc(/C=N/Nc2nc(Nc3ccccc3)nc(N3CCCCC3)n2)c(OC)c1 | -2.5 | 0.0 | 89.2* | -89.2
COc1ccccc1-c1nnc(SCC(=O)NNC(=O)c2ccccc2F)n1C | 3.8 | 4.0 | -15.8 | 15.8
Cc1ccc(C)c(NC(=O)c2cc3ccccn3n2)c1 | -0.8 | 1.0 | 10.2 | -10.2
CCCCC(CC)C(=O)Oc1ccc(O)c(C(C)(C)C)c1 (centres undefined) | 9.2* | 0.0 | 36.1 | -36.1
CCC(=O)N1CCCC(C)(C(=O)Nc2ccc3oc(CC)nc3c2)C1 (centres undefined) | -4.0 | · | · | ·
CCN(CC)c1ccc(/C=C2\CCC(/C=N/NC(=O)c3ccc(=O)n(C)c3)=C2N2CCOCC2)cc1 | 7.8 | 4.0 | 99.6* | -99.6
CCOc1ccc(-n2cc(C(=O)NCc3ccco3)c3cc(OC)c(OC)cc3c2=O)cc1 | -1.8 | 3.0 | 18.6 | -18.6
COc1ccc(/C(O)=C2/C(=O)C(=O)N(CCCN3CCOCC3)C2c2ccc(Cl)cc2)cc1 (centres undefined) | -4.0 | · | · | ·
O=C1NC(=Nc2ccc(Cl)cc2)/C(=C/c2ccco2)S1 | -3.5 | 0.0 | 82.0* | -82.0
CCCN1CCC(C)(C(=O)Nc2cccc(OC(C)C)c2)C1 (centres undefined) | -2.3 | · | · | ·
CCOC(=O)CCc1ccc(NC(=O)/C=C/c2ccc([N+](=O)[O-])o2)cc1 | 3.1 | · | 74.4* | -74.4
COCCN(C(=S)Nc1ccc(OC)c(Cl)c1)C1CCN(C(C)=O)CC1 | 3.0 | · | · | ·
COc1ccc(OC(=O)C2CC(=O)N(c3ccc(C)cc3)C2)cc1 (centres undefined) | -1.9 | 0.0 | -12.0 | 12.0
Cc1ccc(C(=O)N2CCN(c3ccc(NC(=O)c4cccnc4)cc3)CC2)cc1 | 3.3 | 1.0 | 11.2 | -11.2
CCOc1ccc(C(F)(F)F)cc1NC(=O)c1ccc(OC)c([N+](=O)[O-])c1 | -1.8 | 2.0 | 79.7* | -79.7
COc1ccc(S(=O)(=O)N2CCCCCC2)cc1NC(=O)CCNC(=O)c1ccc(Cl)cc1 | -0.1 | · | · | ·
CCOc1ccc(N(CC(=O)Nc2c(C)n(C)n(-c3ccccc3)c2=O)S(=O)(=O)c2ccc(F)cc2)cc1 | 1.1 | 0.0 | 3.8 | -3.8
COc1cccc(/C=N/NC(=O)c2ccc(=O)[nH]n2)c1O | -3.8 | 3.0 | · | ·
O=S(=O)(Nc1nc2ccccc2nc1Nc1ccc(N2CCOCC2)cc1)c1cc(Cl)ccc1Cl | -1.5 | 1.0 | 72.8* | -72.8
COc1ccc(-c2nc(-n3c(C)c(C(C)=O)c(C(C)=O)c3C)sc2C)cc1 | 1.1 | 78.0* | 68.1 | -68.1
O=C(Cn1nnc(-c2ccccc2)c1COc1ccc2ccccc2c1)NCC1CC1 | 2.6 | · | · | ·
O=C(Nc1cc(Br)ccc1O)c1cnn2c(C(F)F)cc(C3CC3)nc12 | -1.2 | 0.0 | 76.7* | -76.7
O=C1CC(=Nc2ccccc2)NN1c1ccccc1 | 0.4 | 0.0 | 107.7* | -107.7
COc1cc([N+](=O)[O-])c2ncsc2c1 | -3.4 | 0.0 | -34.9 | 34.9
SMILES | Rin1 Abl inh | GRK2 inh | SR-BI DiI inh | SR-BI uptake up
CCNC(=O)C1(C)CCN(Cc2ccc(C#N)cc2)C1 (centres undefined) | -0.2 | · | · | ·
CCOC(=O)C1(CC2CC2)CCN(Cc2cn[nH]c2-c2ccccc2)CC1 | 4.0 | 0.0 | -40.9 | 40.9
N=C1S/C(=C\c2ccc(-c3ccccc3C(=O)O)o2)C(=O)N1c1ccc2c(c1)OCO2 | 1.1 | · | -17.6 | 17.6
COc1ccc(C(=O)N/N=C/c2c(C)nn(-c3ccccc3)c2OC)cc1 | -4.7 | 5.0 | 71.2* | -71.2
O=C1N[C@@H](Cc2ccccc2)[C@@H](c2ccco2)O1 | 1.6 | 1.0 | 4.1 | 1.5
Cc1c(C(=O)c2ccc(Cl)c(Cl)c2)cnc2cc3c(cc12)OCO3 | -2.8 | 0.0 | -68.6 | 68.6*
COc1ccc(NC(=O)c2cn(-c3ccccc3)nc2-c2cc3ccccc3o2)cc1 | 0.3 | 1.0 | 81.3* | -81.3
